This is a sample that favours compounds with a hit; in the whole collection about 0.79% have one here.
bIAP activator = increases bovine intestinal alkaline phosphatase activity; purified bovine IAP, CDP-star luminescence, 30 min; stronger effect = higher value; fold of DMSO-control signal, blank-subtracted; activation factor at 20 µM; 200,000 compounds, 0.17% hits;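 active = activation factor of 2 or more at 20 µM, a signal rise over negative controls twice the positive control's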
mIAP block = blocks mouse intestinal alkaline phosphatase; purified mouse IAP, CDP-Star luminescence, 30 min; inhibition, % at 10 µM; 330,000 compounds, 0.2% hits; AID 2806;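 active = inhibition of at least 40% at 10 µM in the primary screen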;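 note: plate controls were DMSO with enzyme for no effect and no enzyme wells for full effect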
bIAP inhibitor = blocks bovine intestinal alkaline phosphatase activity; AID 1019; 190,000 tested, under 10 active; purified bovine IAP, CDP-star luminescence, 30 min; inhibition, % at 20 µM;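 active = over 50% inhibition of intestinal alkaline phosphatase at 20 µM in the single-dose screen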
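System: purified bovine intestinal alkaline phosphatase (IAP) enzyme; Input: IAP diluted 1/65,000,000 in the well; Measured by: CDP-star luminescence signal; Compound dosing: 20 µM single dose; Incubation: 30 min reaction at room temperature.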
mIAP act = increases mouse intestinal alkaline phosphatase activity. muIAP, CDP-Star luminescence, 30 min; stronger effect = higher value; 1 = vehicle-only enzyme signal, 0 = enzyme-free wells. activation factor at 10 µM. 330,000 compounds, 0.24% hits;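 active = activation factor of at least 2 at 20 µM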
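also added = chemiluminescent substrate CDP-Star | test system = mouse IAP enzyme | signal = chemiluminescence readout | compound = DMSO-dissolved test compounds | incubation = 30 min at room temperature | benchmarks = DMSO wells, no-enzyme wells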
hIAP activ = increases human intestinal alkaline phosphatase activity; P09923; purified human IAP, CDP-Star luminescence, 30 min; stronger effect = higher value; 1 = vehicle-only enzyme, 0 = enzyme-free background; activation factor at 10 µM; 330,000 compounds, 0.16% hits;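 active = activation factor of the enzyme at least 2-fold when tested at 20 µM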
Target sequence (P09923 whole entry, looked up): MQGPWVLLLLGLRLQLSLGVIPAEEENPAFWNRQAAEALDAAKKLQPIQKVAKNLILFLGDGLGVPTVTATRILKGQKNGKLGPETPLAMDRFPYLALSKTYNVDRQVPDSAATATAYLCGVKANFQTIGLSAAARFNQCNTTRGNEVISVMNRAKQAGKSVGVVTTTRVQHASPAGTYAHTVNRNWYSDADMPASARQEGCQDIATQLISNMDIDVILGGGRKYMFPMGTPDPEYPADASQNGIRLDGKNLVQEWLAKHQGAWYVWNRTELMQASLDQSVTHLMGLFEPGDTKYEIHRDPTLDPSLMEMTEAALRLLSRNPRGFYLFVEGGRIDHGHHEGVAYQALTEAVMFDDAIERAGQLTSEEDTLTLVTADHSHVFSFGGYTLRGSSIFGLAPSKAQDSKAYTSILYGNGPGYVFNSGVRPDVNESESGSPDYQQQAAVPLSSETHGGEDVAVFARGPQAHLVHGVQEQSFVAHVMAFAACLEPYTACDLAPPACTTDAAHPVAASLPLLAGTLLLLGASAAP
hIAP inh = human IAP inhibition | 330,000 compounds, 0.12% hits | purified IAP, CDP-Star luminescence, 30 min | P09923 | inhibition, % at 10 µM;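 active = inhibition reaching a set limit with compound at 10 µM in the primary screen, cut at about 35% in these data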;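 note: plate controls were DMSO wells with enzyme for no effect and no-enzyme buffer wells for full effect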
mIAP inh confirm = mouse IAP inhibition confirmation. AID 434971. shares compounds with mIAP block. inhibition, % at 10 µM. purified mouse IAP, CDP-Star luminescence, 30 min. 11,000 compounds, 4.7% hits;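 active = inhibition of at least 40% at 10 µM in either of the two replicates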;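 note: plate controls were DMSO wells with enzyme for no effect and buffer wells lacking enzyme for full effect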
* hit, by the source's call; i = inactive; · = no result given.

SMILES | bIAP activator | mIAP block | bIAP inhibitor | mIAP act | hIAP activ | hIAP inh | mIAP inh confirm
O=C(CN1C(=O)NC2(CCCCC2)C1=O)N1CCN(S(=O)(=O)c2ccccc2)CC1 | 1 | -18 | 1 | 1.2 | 1 | -3 | ·
FC(F)Sc1ccc(NC(=S)NC2CCC(NC(=S)Nc3ccc(SC(F)F)cc3)CC2)cc1 (stereo not drawn) | 0.6 | -145 | 36 | 2.5* | 1.1 | -6 | -135
COC(=O)C(N)Cc1ccc(O)c(O)c1 (stereo not drawn) | 0.8 | 24 | 17 | 0.76 | 0.79 | 21 | ·
COc1ccc(CN2C3CCCC2CC(NC(=O)Nc2cccc(C)c2)C3)cc1 (stereo not drawn) | 0.9 | i | 7 | 12* | 0.95 | 5 | i
CCOc1ccc(C(C)NC(=S)NC2CCCCC2)cc1 (stereo not drawn) | 0.8 | -76 | 16 | 1.8 | 1.2 | -23 | ·
Cc1cc(C)cc(NC(=O)Nc2ccc(-n3ccc(C(F)(F)F)n3)cc2)c1 | · | -288 | · | 3.9* | 1.2 | -16 | -136
COc1ccc2cc(CCNC(=O)c3cccc([N+](=O)[O-])c3)c(=O)[nH]c2c1 | 0.9 | 12 | 7 | 0.88 | 0.93 | 7 | ·
Cc1nc(N)sc1-c1csc(Nc2ccc(S(N)(=O)=O)cc2)n1 | · | 67* | · | 0.33 | 1.1 | -10 | 68*
O=C(CCCN1C(=O)/C(=C/c2ccco2)SC1=S)Nc1cccc(C(=O)O)c1 | · | 64* | · | 0.36 | 0.94 | 6 | 71*
O=C(/C=C/c1ccco1)NC(=S)Nc1ccc(C(=O)O)cc1 | · | 43* | · | 0.57 | 1.2 | -17 | 67*
Cc1ccc(S(=O)(=O)N2CCC(C(=O)Nc3ccc(C(C)C)cc3)CC2)cc1 | · | i | · | 6.6* | 1 | -5 | -249
CCOc1ccc(C2C(C(=O)c3ccco3)=C(O)C(=O)N2CCCn2ccnc2)cc1OCC (stereo not drawn) | · | 8 | · | 0.92 | 0.71 | 29 | ·
C#CCOCCOCCOCCNc1nc(N2CCN(C(=O)CCCCCCCCCCNC(=O)[C@@H](CCSC)n3cc(CCO)nn3)CC2)nc(N2CCN(C(=O)CCCCCCCCCCNC(=O)[C@H]([C@@H](C)CC)n3cc(CCCCN=C(N)N)nn3)CC2)n1 | · | i | · | 22* | 1.5 | -53 | i
O=C(NCc1ccco1)c1ccccc1Br | 1 | -8 | 5 | 1.1 | 1 | -2 | ·
CCCCC1=CC2=C(c3ccco3)C(=O)C(C)(OC(=O)c3ccc(OC)cc3)C(=O)C2=CN1Cc1ccc2c(c1)OCO2 (stereo not drawn) | · | 44* | · | 0.56 | 0.8 | 20 | 50*
CCCOC(=O)c1ccc(-c2c(C)noc2-c2ccc(OC)cc2O)o1 | 0.9 | 2 | 12 | 0.98 | 0.91 | 9 | ·
O=C1/C(=C/c2ccc(O)c(O)c2)SC(=S)N1Nc1ccccc1 | 0.5 | · | · | · | · | · | ·
COc1ccc(N=C2NC(=O)/C(=C/c3ccco3)S2)cc1 | · | 25 | · | 0.75 | 0.9 | 10 | ·
CCCN(CCC)C(=O)CSc1ncccc1C(=O)O | 0.9 | -4 | 9 | 1 | 1.1 | -10 | ·
O=C(Nc1ccccc1-c1ccccc1)NC1CC2CCCC(C1)N2Cc1ccc(F)cc1 (stereo not drawn) | 5.8* | -405 | -483 | 5* | 1.8 | -85 | -270
O=C(CCc1nc2ccccc2[nH]c1=O)OCC(=O)N1CCc2ccccc21 | 1 | 5 | 3 | 0.95 | 0.97 | 3 | ·
CC(C)n1c(NCc2nc3ccccc3n2C)nc2ccccc21 | 1.7 | -28 | -67 | 1.3 | 0.94 | 6 | ·
O=C(CCN1C(=O)/C(=C/c2ccco2)SC1=S)Nc1ccc(O)cc1C(=O)O | · | 69* | · | 0.31 | 1 | -3 | 78*
C[C@H]1CN([C@@H](C)CO)C(=O)c2cc(NC(=O)C3CCCCC3)ccc2O[C@H]1CN(C)Cc1ccc(-c2ccccc2)cc1 | · | -11 | · | 1.1 | 1 | -2 | ·
C#CCOCCOCCOCCNc1nc(N2CCN(C(=O)CCCCCCCCCCNC(=O)[C@H]([C@@H](C)CC)n3cc(CCCCN=C(N)N)nn3)CC2)nc(N2CCN(C(=O)CCCCCCCCCCNC(=O)[C@H]([C@@H](C)CC)n3cc(CCCCN=C(N)N)nn3)CC2)n1 | · | i | · | 10* | 1.5 | -47 | i
SMILES | bIAP activator | mIAP block | bIAP inhibitor | mIAP act | hIAP activ | hIAP inh | mIAP inh confirm
Cc1ccc(Nc2nc(-c3ccc(O)c(O)c3)cs2)nc1 | 0.8 | 46* | 20 | 0.54 | 1.1 | -8 | 52*
FC(F)Sc1ccc(NC(=S)NC(c2ccccc2)c2ccccc2)cc1 | 0.9 | i | 13 | 12* | 1.7 | -72 | -277
CC(=O)c1cccc(NC(=S)NCc2ccccc2)c1 | · | -2 | · | 1 | 1.1 | -5 | ·
CCn1c2ccccc2c2cc(/C=N/n3cn[nH]c3=S)ccc21 | 1 | 12 | 4 | 0.88 | 1.1 | -13 | ·
Cc1ccc(Cn2c(CN3CCOCC3)nc3c2c(=O)[nH]c(=O)n3C)cc1 | 1 | 4 | 1 | 0.96 | 1 | 0 | ·
COCCn1cnnc1SCC(=O)Nc1sc2c(c1C#N)CCC2 | · | 4 | · | 0.96 | 1.1 | -10 | ·
c1ccc2[nH]c(SCc3cn4ccccc4n3)nc2c1 | 1.4 | -6 | -41 | 1.1 | 1.5 | -46 | ·
COCc1cc(=O)n2[nH]c(-c3ccsc3-n3c(C)ccc3C)cc2n1 | 1 | 56* | 4 | 0.44 | 0.91 | 10 | 58*
CC(C)(C)c1ccc(/C=N/NC(=S)Nc2cccnc2)cc1 | 1 | -1 | -3 | 1 | 1 | -3 | ·
CC(C(=O)N(C)C1CCS(=O)(=O)C1)N1C(=O)/C(=C/c2ccco2)SC1=S (stereo not drawn) | · | 40* | · | 0.6 | 1.1 | -7 | 50*
Nc1c(C(=O)Nc2ccccc2F)sc2nc(-c3ccco3)ccc12 | 0.9 | 48* | 15 | 0.53 | 0.92 | 8 | 61*
S=c1[nH]nc(-c2cc(-c3ccco3)[nH]n2)n1-c1ccccc1Cl | 1.3 | 57* | -29 | 0.43 | 1.3 | -27 | 74*
COCC1CCN(C(=O)C2CCC(=O)N(Cc3ccc(Cl)cc3)C2)CC1 (stereo not drawn) | · | 10 | · | 0.9 | 1 | 0 | ·
O=C1CNC(=S)N1CCc1ccc(O)c(O)c1 | · | 77* | · | 0.23 | 0.86 | 14 | 81*
Oc1cccc(C=NCc2ccccc2)c1O | 0.8 | 58* | 16 | 0.42 | 1.1 | -6 | 63*
C/C(CC(=O)Nc1ccc2ccccc2c1)=N\NC(=O)c1ccc(O)c(O)c1 | · | 46* | · | 0.54 | 1.1 | -6 | 67*
Cc1nn(Cc2ccc(Cl)cc2Cl)c(C)c1NC(=O)c1sc2ccccc2c1Cl | 0.9 | 4 | 13 | 0.96 | 0.99 | 1 | ·
O=C(NCc1ccncc1)c1cn(-c2ccccc2)nc1-c1cccnc1 | 1.3 | -22 | -31 | 1.2 | 0.93 | 7 | ·
COCCOCCn1c(/C=C/c2ccccc2)nc2ccccc21 | 0.9 | 0 | 6 | 1 | 0.91 | 9 | ·
O=C(N/N=C/c1cc2c(cc1[N+](=O)[O-])OCO2)c1ccccn1 | · | 40* | · | 0.6 | 1 | 0 | 58*
Cc1ccc(CNS(=O)(=O)c2ccc(C(C)(C)C)cc2)n1C | 0.9 | 2 | 10 | 0.98 | 0.93 | 7 | ·
Cc1ccc(C)c(NC(=S)NCCSc2ccc(Cl)cc2)c1 | 0.6 | -87 | 36 | 1.9 | 1.1 | -5 | ·
CCCSC1=N/C(=C\C=C\c2ccco2)C(=O)S1 | 0.7 | 45* | 31 | 0.55 | 0.94 | 6 | 61*
Cc1nnc(SCC(=O)NCc2ccccc2)n1-c1ccccc1 | 0.9 | -8 | 6 | 1.1 | 1 | 0 | ·

From PubChem BioAssay
